# Source: PMC9588736 (Cell chemical biology, 2022)
# Like-named read-outs stand apart in the source and are kept apart here.
# Legend:
# KEAP1 [1] = molecular target: T1, KEAP1 (Homo sapiens, UniProt Q14145); experiment: KEAP1-NRF2 displacement TR-FRET assay; assay type: binding
# Target sequence in this assay (Q14145 321-609): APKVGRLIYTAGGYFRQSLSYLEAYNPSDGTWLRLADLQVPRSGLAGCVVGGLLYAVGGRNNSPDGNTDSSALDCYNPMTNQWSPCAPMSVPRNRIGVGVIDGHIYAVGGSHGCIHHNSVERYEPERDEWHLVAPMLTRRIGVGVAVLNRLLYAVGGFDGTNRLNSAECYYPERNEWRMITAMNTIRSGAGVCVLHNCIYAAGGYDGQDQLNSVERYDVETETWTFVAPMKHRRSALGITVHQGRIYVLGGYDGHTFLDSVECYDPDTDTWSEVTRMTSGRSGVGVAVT
# KEAP1-BRD4BD2 = KEAP1-BRD4BD2 (Homo sapiens, UniProt O60885+Q14145); experiment: KEAP1-BRD4BD2 dimerization TR-FRET assay; assay type: biochemical
# Procedure, shortened: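 TR-FRET mix: 200 nM biotinylated human BRD4BD2, 200 nM Alexa Fluor 647-labelled human KEAP1 (residues 321–609, insect-cell expressed, SpyCatcher-labelled) and 2 nM Eu-streptavidin. Buffer was 50 mM Tris pH 8.0, 200 mM NaCl, 0.1% Pluronic F-68, 0.5% BSA and 1 mM TCEP; compound was titrated. After 15 min at room temperature, excitation was 337 nm and the 665/620 nm ratio was read over thirty 200-s cycles. Mean ± SD of ≥3 technical replicates; two independent experiments.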
# BRD4 = BRD4 (Homo sapiens, UniProt O60885); experiment: Immunoblot of BRD4 degradation in MM.1S cells; assay type: cell-based
# Procedure, shortened: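 MM.1S cells were treated with test compound for 16 h (24 h in the initial screen). For rescue, cells were pretreated 2 h with 10 μM KEAP1 inhibitor, 10 μM JQ1 or 1 μM MLN4924. Lysates in RIPA were BCA-normalised, run on 4–12% gels and blotted to PVDF with IRDye secondaries. BRD4 bands were quantified relative to β-actin. Two independent experiments.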
# KEAP1 [2] = molecular target: T1, KEAP1; experiment: Immunoblot of KEAP1 degradation in WT and CRBN−/− MM.1S cells; assay type: cell-based; settings: for KEAP1 degradation in CRBN knockout cells: CRBN−/− MM.1S cells; for KEAP1 degradation in CRBN knockout cells / KEAP1 degradation in wildtype cells: 5 μM, 2-hour treatment; for KEAP1 degradation: MM.1S cells; for KEAP1 degradation in wildtype cells: wildtype MM.1S cells
# Target sequence in this assay (Q14145 whole entry): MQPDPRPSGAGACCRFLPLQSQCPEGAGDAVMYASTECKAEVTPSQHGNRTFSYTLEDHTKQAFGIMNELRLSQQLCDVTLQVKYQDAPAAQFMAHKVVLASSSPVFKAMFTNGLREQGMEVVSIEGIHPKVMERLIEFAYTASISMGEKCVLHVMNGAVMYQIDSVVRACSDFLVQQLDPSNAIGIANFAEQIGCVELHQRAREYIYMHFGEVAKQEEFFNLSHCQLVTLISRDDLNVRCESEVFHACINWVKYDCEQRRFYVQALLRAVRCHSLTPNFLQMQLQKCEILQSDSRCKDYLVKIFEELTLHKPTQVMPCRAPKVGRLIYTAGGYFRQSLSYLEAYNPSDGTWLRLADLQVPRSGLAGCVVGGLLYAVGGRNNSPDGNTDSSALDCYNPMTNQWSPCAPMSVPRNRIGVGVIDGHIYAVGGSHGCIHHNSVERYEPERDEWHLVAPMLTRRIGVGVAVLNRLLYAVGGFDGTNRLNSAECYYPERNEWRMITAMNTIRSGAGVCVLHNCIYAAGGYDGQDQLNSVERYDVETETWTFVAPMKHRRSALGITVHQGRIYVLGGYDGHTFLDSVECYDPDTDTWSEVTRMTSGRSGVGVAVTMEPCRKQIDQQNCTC
# CRBN = CRBN (Homo sapiens, UniProt Q96SW2); experiment: Immunoblot of CRBN in MM.1S cells; assay type: cell-based
# Chain of CRBN (Q96SW2 whole entry): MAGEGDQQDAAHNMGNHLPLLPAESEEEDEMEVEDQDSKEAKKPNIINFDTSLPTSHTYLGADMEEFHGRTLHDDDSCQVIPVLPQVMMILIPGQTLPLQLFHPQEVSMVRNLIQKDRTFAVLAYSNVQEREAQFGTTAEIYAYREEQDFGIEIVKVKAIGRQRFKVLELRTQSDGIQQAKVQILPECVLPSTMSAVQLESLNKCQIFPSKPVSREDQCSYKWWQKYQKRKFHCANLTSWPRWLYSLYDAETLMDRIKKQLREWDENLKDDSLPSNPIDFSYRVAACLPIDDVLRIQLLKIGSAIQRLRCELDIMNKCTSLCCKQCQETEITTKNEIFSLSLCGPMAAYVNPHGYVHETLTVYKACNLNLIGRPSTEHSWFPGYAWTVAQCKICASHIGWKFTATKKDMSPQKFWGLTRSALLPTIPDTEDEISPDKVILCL
# OVCAR8 cells = experiment: Proteomics profiling of KEAP1-CRBN PROTACs; assay type: cell-based, human; settings: legend: MM.1S cells, 5 h, 5 μM
# MM.1S cells = experiment: Antiproliferation assay; assay type: cell-based; settings: Homo sapiens, MM1.S, 72 h, read-out: anti-proliferative effect
# Procedure, shortened: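 MM.1S cells (RPMI, 10% FBS, 1% Pen/Strep, 37°C, 5% CO2) seeded at 10000 cells/well and grown 12 h, then exposed to test compound for 72 h. Viability read by CellTiter-Glo luminescence. Dose-response curves fitted by non-linear regression. Mean ± SEM of three technical replicates; representative of two independent experiments.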
# Chain of KEAP1-BRD4BD2 (Q14145 321-609 limits assumed, other chains not shown): as the sequence (Q14145 321-609) above
smiles,measurement,setting,value
"COc1cc(C(CC(=O)O)c2ccc(C)c(CN3C[C@@H](C)Oc4cc(CCCCCCNC(=O)C[C@@H]5N=C(c6ccc(Cl)cc6)c6c(sc(C)c6C)-n6c(C)nnc65)ccc4S3(=O)=O)c2)cc2nnn(C)c12 (mixture of isomers) [DGY-06–177, 3-(3-(((R)-7-(6-(2-((S)-4-(4-chlorophenyl)-2,3,9-trimethyl-6H-thieno[3,2-f][1,2,4]triazolo[4,3-a][1,4]diazepin-6-yl)acetamido)hexyl)-4-methyl-1,1-dioxido-3,4-dihydro-2H-benzo[b][1,4,5]oxathiazepin-2-yl)methyl)-4-methylphenyl)-3-(7-methoxy-1-methyl-1H-benzo[d][1,2,3]triazol-5-yl)propanoic acid]",IC50,KEAP1 [1],145 nM
same,concentration at which KEAP1-BRD4BD2 dimerization is promoted,KEAP1-BRD4BD2,approximately 100 nM
same,concentration at which hook effect is exhibited,"BRD4; MM.1S cells, 24 h",5 µM
same,concentration of maximal BRD4 degradation,"BRD4; MM.1S cells, 24 h",1 µM
"COc1cc(C(CC(=O)O)c2ccc(C)c(CN(C)S(=O)(=O)c3ccc(OCCCCCCNC(=O)C[C@@H]4N=C(c5ccc(Cl)cc5)c5c(sc(C)c5C)-n5c(C)nnc54)cc3)c2)cc2nnn(C)c12 (stereo partly drawn) [DGY-05–089, 3-(3-(((4-((6-(2-((S)-4-(4-chlorophenyl)-2,3,9-trimethyl-6H-thieno[3,2-f][1,2,4]triazolo[4,3-a][1,4]diazepin-6-yl)acetamido)hexyl)oxy)-N-methylphenyl)sulfonamido)methyl)-4-methylphenyl)-3-(7-methoxy-1-methyl-1H-benzo[d][1,2,3]triazol-5-yl)propanoic acid]",IC50,"KEAP1 [1]; read-out: IC50, KEAP1-NRF2 TR-FRET displacement",147 nM
same,KEAP1-BRD4BD2 ternary complex formation / dimerization,KEAP1-BRD4BD2,did not induce ternary complex formation
same,BRD4 degradation,"BRD4; MM.1S cells, 24 h",failed to degrade BRD4
"COc1cc([C@@H](CC(=O)O)c2ccc(C)c(CN3C[C@@H](C)Oc4cc(CCCCCCNC(=O)COc5cccc6c5C(=O)N(C5CCC(=O)NC5=O)C6=O)ccc4S3(=O)=O)c2)cc2nnn(C)c12 (stereo partly drawn) [NJH-04–086, (3S)-3-(3-(((4R)-7-(6-(2-((2-(2,6-dioxopiperidin-3-yl)-1,3-dioxoisoindolin-4-yl)oxy)acetamido)hexyl)-4-methyl-1,1-dioxido-3,4-dihydro-2H-benzo[b][1,4,5]oxathiazepin-2-yl)methyl)-4-methylphenyl)-3-(7-methoxy-1-methyl-1H-benzo[d][1,2,3]triazol-5-yl)propanoic acid]",KEAP1 degradation in CRBN knockout cells,KEAP1 [2],not CRBN^−/− MM.1S cells
same,KEAP1 degradation,KEAP1 [2],rapid degradation of KEAP1
same,KEAP1 degradation in wildtype cells,KEAP1 [2],observed KEAP1 degradation
same,effect on CRBN,CRBN,spared CRBN
same,selectivity of degradation across the proteome,OVCAR8 cells,clear degradation of KEAP1 and a few zinc finger proteins
"COc1cc([C@@H](CC(=O)O)c2ccc(C)c(CN3C[C@@H](C)Oc4cc(CCCCCCNC(=O)COc5cc6c7c(cccc7c5)C(=O)N(C5CCC(=O)NC5=O)C6=O)ccc4S3(=O)=O)c2)cc2nnn(C)c12 (stereo partly drawn) [NJH-04–087, (3S)-3-(3-(((4R)-7-(6-(2-((2-(2,6-dioxopiperidin-3-yl)-1,3-dioxo-2,3-dihydro-1H-benzo[de]isoquinolin-5-yl)oxy)acetamido)hexyl)-4-methyl-1,1-dioxido-3,4-dihydro-2H-benzo[b][1,4,5]oxathiazepin-2-yl)methyl)-4-methylphenyl)-3-(7-methoxy-1-methyl-1H-benzo[d][1,2,3]triazol-5-yl)propanoic acid]",KEAP1 degradation in CRBN knockout cells,KEAP1 [2],not CRBN^−/− MM.1S cells
same,KEAP1 degradation,KEAP1 [2],rapid degradation of KEAP1
same,KEAP1 degradation in wildtype cells,KEAP1 [2],observed KEAP1 degradation
same,effect on CRBN,CRBN,spared CRBN
same,selectivity of degradation across the proteome,OVCAR8 cells,selective for inducing degradation of KEAP1 across the proteome and does not degrade any zinc finger proteins
"CCOC(=O)C[C@@H](c1ccc(C)c(CN2C[C@@H](C)Oc3cc(CCCCCCNC(=O)C[C@@H]4N=C(c5ccc(Cl)cc5)c5c(sc(C)c5C)-n5c(C)nnc54)ccc3S2(=O)=O)c1)c1cc(OC)c2c(c1)nnn2C [NJH-05–146, Ethyl (S)-3-(3-(((R)-7-(6-(2-((S)-4-(4-chlorophenyl)-2,3,9-trimethyl-6H-thieno[3,2-f][1,2,4]triazolo[4,3-a][1,4]diazepin-6-yl)acetamido)hexyl)-4-methyl-1,1-dioxido-3,4-dihydro-2H-benzo[b][1,4,5]oxathiazepin-2-yl)methyl)-4-methylphenyl)-3-(7-methoxy-1-methyl-1H-benzo[d][1,2,3]triazol-5-yl)propanoate]",KEAP1 binding / engagement in TR-FRET Nrf2 peptide displacement assay,KEAP1 [1],did not bind KEAP1
same,activity at prolonged timepoints,BRD4,inactive even at prolonged timepoints
same,"BRD4 degradation, negative control","BRD4; MM.1S cells, 16-hour treatment at 0.1, 1, and 10 μM",did not result in degradation of BRD4
same,IC50,MM.1S cells,> 10000 nM
